Experimental data from ChEMBL document CHEMBL4038309, “Design and Synthesis of Chlorinated and Fluorinated 7-Azaindenoisoquinolines as Potent Cytotoxic Anticancer Agents That Inhibit Topoisomerase I” (J Med Chem, 2017).
pIC50: −log10 of the molar value. Activity calls are given as the source filed them. The rule behind the calls is not given here.

Key:
[1] = tested on: MCF7; assay: Antiproliferative activity against human MCF7 cells assessed as growth inhibition; type: functional
Procedure, shortened: (§1)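 NCI-60 screen: single-dose pre-screen at 10 μM, then five concentrations from 0.01 to 100 μM. Values beyond the tested range are recorded as 0.01 or 100 μM.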

[2] = tested on: CCRF-CEM; assay: Induction of DNA damage in human CCRF-CEM cells assessed as gamma-H2AX foci formation at 0.1 to 1 uM after 2 hrs by confocal microscopy; type: functional, cell-based
[3] = tested on: PBMC; assay: Induction of DNA damage in human PBMC assessed as gamma-H2AX foci formation at 0.1 to 1 uM after 2 hrs by confocal microscopy; type: cell-based
[4] = tested on: Danio rerio; assay: Toxicity in zebrafish embryo assessed as increase in yolk sac edema at 0.1 uM preincubated for 1 hr measured after 24 to 120 hrs; settings: in vivo
Procedure, shortened: (§2)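 Wild-type AB zebrafish embryos, 4 clutch replicates of 40 embryos each, held at 28 °C through 120 hpf. Exposed in Petri dishes to 10, 1, 0.1 or 0.01 μM compound in filtered fish water with 0.1% DMSO. Water-only and DMSO controls included. Mortality, hatching and gross malformations observed.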

[5] = Toxicity in zebrafish embryo assessed as survival at 0.01 uM preincubated for 1 hr measured after 96 hrs (reference value: 82.5 +/- 8.4%); design: species or system Danio rerio; settings: zebrafish embryos
[6] = Toxicity in zebrafish embryo assessed as survival at 0.1 uM preincubated for 1 hr measured after 48 hrs (reference value: 84.4 +/- 8.5%); design: species or system Danio rerio; settings: zebrafish embryos
[7] = Toxicity in zebrafish embryo assessed as survival at 0.1 uM preincubated for 1 hr measured after 24 hrs (reference value: 86.2 +/- 8.5%); design: species or system Danio rerio; settings: zebrafish embryos
[8] = tested on: UACC-62; assay: Antiproliferative activity against human UACC62 cells assessed as growth inhibition; type: functional; procedure, shortened: as §1
[9] = target: T1, DNA topoisomerase 1 (Homo sapiens) (UniProt P11387); assay: Inhibition of recombinant Top1 (unknown origin) assessed as Top 1 mediated DNA cleavage using 3'-[32P]-labeled 117 bp DNA as substrate at 0.1 to 100 uM after 20 mins by PAGE analysis
T1 sequence (whole entry): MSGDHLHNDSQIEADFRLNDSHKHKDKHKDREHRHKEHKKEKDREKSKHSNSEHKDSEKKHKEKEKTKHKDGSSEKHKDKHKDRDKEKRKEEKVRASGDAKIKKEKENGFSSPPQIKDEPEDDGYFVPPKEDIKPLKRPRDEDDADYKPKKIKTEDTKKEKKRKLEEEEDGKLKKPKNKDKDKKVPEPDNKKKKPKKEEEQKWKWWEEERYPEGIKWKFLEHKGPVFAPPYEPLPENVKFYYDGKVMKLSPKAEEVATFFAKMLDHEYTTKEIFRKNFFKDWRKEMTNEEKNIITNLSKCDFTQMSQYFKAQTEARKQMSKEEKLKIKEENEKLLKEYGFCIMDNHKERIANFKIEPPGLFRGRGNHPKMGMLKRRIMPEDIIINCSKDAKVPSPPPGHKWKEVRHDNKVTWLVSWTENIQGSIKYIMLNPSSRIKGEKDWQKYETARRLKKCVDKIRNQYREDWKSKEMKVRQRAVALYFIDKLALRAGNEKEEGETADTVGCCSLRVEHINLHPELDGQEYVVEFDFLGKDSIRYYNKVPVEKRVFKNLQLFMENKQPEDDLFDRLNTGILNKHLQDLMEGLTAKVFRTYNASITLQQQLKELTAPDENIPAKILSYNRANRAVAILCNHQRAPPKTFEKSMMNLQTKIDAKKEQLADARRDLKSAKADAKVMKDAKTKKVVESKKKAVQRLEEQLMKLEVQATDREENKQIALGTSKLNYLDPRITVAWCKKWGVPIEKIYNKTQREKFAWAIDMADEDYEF
Procedure, shortened: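 About 2 nM 3'-[32P]-labeled DNA with recombinant Top1 in 10 mM Tris-HCl pH 7.5, 50 mM KCl, 5 mM MgCl2, 0.1 mM EDTA, 15 μg/mL BSA, 25 °C, 20 min. Compound at 0.1, 1, 10 and 100 μM. Stopped with 0.5% SDS and formamide dye, then run on 20% denaturing PAGE with phosphorimaging.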

[10] = Toxicity in zebrafish embryo assessed as survival at 0.1 uM preincubated for 1 hr measured after 120 hrs (reference value: 82.5 +/- 8.4%); design: species or system Danio rerio; settings: zebrafish embryos
[11] = Toxicity in zebrafish embryo assessed as survival at 0.1 uM preincubated for 1 hr measured after 72 hrs (reference value: 82.5 +/- 8.4%); design: species or system Danio rerio; settings: zebrafish embryos
[12] = Toxicity in zebrafish embryo assessed as survival at 0.01 uM preincubated for 1 hr measured after 24 hrs (reference value: 86.2 +/- 8.5%); design: species or system Danio rerio; settings: zebrafish embryos
[13] = species: Danio rerio; assay: Toxicity in zebrafish embryo assessed as increase in bent tail at 0.1 uM preincubated for 1 hr measured after 24 to 120 hrs; settings: in vivo; procedure, shortened: as §2
[14] = tested on: HCT-116; assay: Antiproliferative activity against human HCT116 cells assessed as growth inhibition; type: functional; procedure, shortened: as §1
[15] = Toxicity in zebrafish embryo assessed as survival at 1 uM preincubated for 1 hr measured after 120 hrs (reference value: 82.5 +/- 8.4%); design: species or system Danio rerio; settings: zebrafish embryos
[16] = Toxicity in zebrafish embryo assessed as survival at 1 uM preincubated for 1 hr measured after 24 hrs (reference value: 86.2 +/- 8.5%); design: species or system Danio rerio; settings: zebrafish embryos
[17] = Toxicity in zebrafish embryo assessed as survival at 0.1 uM preincubated for 1 hr measured after 96 hrs (reference value: 82.5 +/- 8.4%); design: species or system Danio rerio; settings: zebrafish embryos
[18] = tested on: OVCAR-3; assay: Antiproliferative activity against human OVCAR3 cells assessed as growth inhibition; type: functional; procedure, shortened: as §1
[19] = tested on: HOP-62; assay: Antiproliferative activity against human HOP62 cells assessed as growth inhibition; type: functional; procedure, shortened: as §1
[20] = Toxicity in zebrafish embryo assessed as survival at 10 uM preincubated for 1 hr measured after 24 to 120 hrs (reference value: 82.5 to 86.2%); design: species or system Danio rerio; settings: zebrafish embryos
[21] = Toxicity in zebrafish embryo assessed as survival at 0.01 uM preincubated for 1 hr measured after 120 hrs (reference value: 82.5 +/- 8.4%); design: species or system Danio rerio; settings: zebrafish embryos
[22] = Toxicity in zebrafish embryo assessed as survival at 1 uM preincubated for 1 hr measured after 72 hrs (reference value: 82.5 +/- 8.4%); design: species or system Danio rerio; settings: zebrafish embryos
[23] = species: Danio rerio; assay: Toxicity in zebrafish embryo assessed as hatching rate at 0.1 uM preincubated for 1 hr measured after 24 to 120 hrs; settings: in vivo; procedure, shortened: as §2
[24] = Toxicity in zebrafish embryo assessed as survival at 1 uM preincubated for 1 hr measured after 96 hrs (reference value: 82.5 +/- 8.4%); design: species or system Danio rerio; settings: zebrafish embryos
[25] = tested on: DU-145; assay: Antiproliferative activity against human DU145 cells assessed as growth inhibition; type: functional; procedure, shortened: as §1
[26] = Toxicity in zebrafish embryo assessed as survival at 0.01 uM preincubated for 1 hr measured after 72 hrs (reference value: 82.5 +/- 8.4%); design: species or system Danio rerio; settings: zebrafish embryos
[27] = Toxicity in zebrafish embryo assessed as survival at 1 uM preincubated for 1 hr measured after 48 hrs (reference value: 84.4 +/- 8.5%); design: species or system Danio rerio; settings: zebrafish embryos
[28] = Toxicity in zebrafish embryo assessed as survival at 0.01 uM preincubated for 1 hr measured after 48 hrs (reference value: 84.4 +/- 8.5%); design: species or system Danio rerio; settings: zebrafish embryos
[29] = tested on: SF-539; assay: Antiproliferative activity against human SF539 cells assessed as growth inhibition; type: functional; procedure, shortened: as §1
[30] = tested on: SN12C; assay: Antiproliferative activity against human SN12C cells assessed as growth inhibition; type: functional; procedure, shortened: as §1
[31] = target: T2, Tyrosyl-DNA phosphodiesterase 2 (Homo sapiens, UniProt O95551); assay: Inhibition of recombinant human TDP2 using 3'-labeled alpha-[32P]-cordycepin as substrate after 15 mins
T2 sequence (O95551 whole entry): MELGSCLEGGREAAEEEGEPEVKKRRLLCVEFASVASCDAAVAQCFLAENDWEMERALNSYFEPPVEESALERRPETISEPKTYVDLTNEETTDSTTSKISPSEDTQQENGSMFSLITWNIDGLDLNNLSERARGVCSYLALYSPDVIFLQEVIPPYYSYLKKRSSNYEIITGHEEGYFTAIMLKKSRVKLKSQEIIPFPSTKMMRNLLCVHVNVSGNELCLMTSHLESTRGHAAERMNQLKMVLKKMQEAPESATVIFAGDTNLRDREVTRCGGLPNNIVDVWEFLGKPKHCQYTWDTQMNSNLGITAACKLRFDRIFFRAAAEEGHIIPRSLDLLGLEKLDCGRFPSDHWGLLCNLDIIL

Row | Compound | GI50 [1] [nM] | Activity [2] | Activity [3] | GI50 [8] [nM] | Top1-mediated DNA cleavage activity (active/not active) [9] | GI50 [14] [nM] | GI50 [18] [nM] | GI50 [19] [nM] | GI50 [25] [nM] | GI50 [29] [nM] | also measured
1 | CC[C@@]1(O)C(=O)OCc2c1cc1n(c2=O)Cc2cc3ccccc3nc2-1 [CAMPTOTHECIN] | 13 | Active | Non-Toxic |  |  |  |  |  |  |  | 
2 | COc1cc2c3c(n(CCCNCCO)c(=O)c2cc1OC)-c1cc2c(cc1C3=O)OCO2 [LMP-744] |  | Active | Non-Toxic |  |  |  |  |  |  |  | 
3 | COc1cnc2c(c1)C(=O)c1c-2n(CCCn2ccnc2)c(=O)c2cc(Cl)ccc12 | < 10 |  |  | 28 | Active | 14 | 120 | 20 | 43 | 38 | Activity [4]: Non-Toxic; survival at 96 h, 0.01 µM [5]: 61.8%; survival at 48 h, 0.1 µM [6]: 54.4%; survival at 24 h, 0.1 µM [7]: 55.6%; survival at 120 h, 0.1 µM [10]: 50.6%; survival at 72 h, 0.1 µM [11]: 51.9%; survival at 24 h, 0.01 µM [12]: 67.5%; Activity [13]: Non-Toxic; survival at 120 h, 1 µM [15]: 1.2%; survival at 24 h, 1 µM [16]: 10.6%; survival at 96 h, 0.1 µM [17]: 50.6%; survival at 10 µM [20]: 0%; survival at 120 h, 0.01 µM [21]: 61.9%; survival at 72 h, 1 µM [22]: 1.2%; Activity [23]: Non-Toxic; survival at 96 h, 1 µM [24]: 1.2%; survival at 72 h, 0.01 µM [26]: 63.1%; survival at 48 h, 1 µM [27]: 1.2%; survival at 48 h, 0.01 µM [28]: 65.6%
4 | CCNCCCn1c2c(c3ccc(Cl)cc3c1=O)C(=O)c1cc(OC)cnc1-2 | < 10 |  |  | 532 | Active | 203 | 2130 | 122 | 208 | 506 | GI50 [30]: 675 nM; pIC50 [31]: < 3.95
5 | COc1cnc2c(c1)C(=O)c1c-2n(CCCN2CCC(O)CC2)c(=O)c2cc(Cl)ccc12 | 42 | Active | Non-Toxic | 190 | Active | 98 | 1420 | 94 | 270 | 430 | 
